From ChEMBL document CHEMBL3585325, “Discovery of (1R,2S)-2-{[(2,4-Dimethylpyrimidin-5-yl)oxy]methyl}-2-(3-fluorophenyl)-N-(5-fluoropyridin-2-yl)cyclopropanecarboxamide (E2006): A Potent and Efficacious Oral Orexin Receptor Antagonist” (J Med Chem, 2015)
In brackets after ≈: the same amount, converted by molar mass.

What was measured:
[1] = Aqueous solubility of the compound in Dulbecco's phosphate buffered saline at pH 7.4 by DMSO solution precipitation method; type: physicochemical
Method in brief: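 Solubility in Dulbecco's PBS at pH 7.4, measured at room temperature by precipitation from a DMSO solution.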

[2] = target: CYP3A (Homo sapiens, UniProt P08684+P20815+P24462+Q9HB55); test: Time dependent inhibition of CYP3A in human liver microsomes assessed as enzyme activity using midazolam as substrate at 10 uM incubated for 30 mins prior to substrate addition for 10 mins by LC-MS/MS analysis; type: ADME; design: scale not given: the % may be the effect or the level left; details: probe midazolam, read-out: Activity
Method in brief: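 Test compound at 10 μM preincubated 30 min at 37 °C with human liver microsomes (0.2 mg/mL), with or without an NADPH-generating system. Mixture then diluted 10-fold into a marker-substrate cocktail plus NADPH system and incubated 10 min at 37 °C. Midazolam served as the CYP3A probe. Metabolites measured by LC−MS/MS. Result is the residual activity with NADPH relative to without, as % of control.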

[3] = target: Cytochrome P450 2C9 (Homo sapiens, UniProt P11712); test: Inhibition of CYP2C9 in human liver microsomes using tolbutamide as susbtrate incubated for 30 mins prior to substrate addition for 10 mins by LC-MS/MS analysis; type: ADME
Chain of Cytochrome P450 2C9 (P11712 whole entry): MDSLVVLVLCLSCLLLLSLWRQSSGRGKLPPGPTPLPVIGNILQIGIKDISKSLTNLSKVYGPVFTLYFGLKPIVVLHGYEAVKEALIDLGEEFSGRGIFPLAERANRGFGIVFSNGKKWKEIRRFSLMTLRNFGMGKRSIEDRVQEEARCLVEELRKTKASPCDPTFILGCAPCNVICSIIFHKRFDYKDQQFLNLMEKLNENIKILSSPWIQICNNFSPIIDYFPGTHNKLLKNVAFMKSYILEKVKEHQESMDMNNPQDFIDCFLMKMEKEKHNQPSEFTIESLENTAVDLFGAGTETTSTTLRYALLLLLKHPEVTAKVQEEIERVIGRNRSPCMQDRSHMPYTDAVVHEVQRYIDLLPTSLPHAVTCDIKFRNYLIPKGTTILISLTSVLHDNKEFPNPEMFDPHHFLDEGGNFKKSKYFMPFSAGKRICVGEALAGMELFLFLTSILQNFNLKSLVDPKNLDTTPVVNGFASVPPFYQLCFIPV

[4] = target: Cytochrome P450 2C19 (Homo sapiens, UniProt P33261); test: Inhibition of CYP2C19 in human liver microsomes using S-mephenytoin as susbtrate incubated for 30 mins prior to substrate addition for 10 mins by LC-MS/MS analysis; type: ADME
Chain of Cytochrome P450 2C19 (P33261 whole entry): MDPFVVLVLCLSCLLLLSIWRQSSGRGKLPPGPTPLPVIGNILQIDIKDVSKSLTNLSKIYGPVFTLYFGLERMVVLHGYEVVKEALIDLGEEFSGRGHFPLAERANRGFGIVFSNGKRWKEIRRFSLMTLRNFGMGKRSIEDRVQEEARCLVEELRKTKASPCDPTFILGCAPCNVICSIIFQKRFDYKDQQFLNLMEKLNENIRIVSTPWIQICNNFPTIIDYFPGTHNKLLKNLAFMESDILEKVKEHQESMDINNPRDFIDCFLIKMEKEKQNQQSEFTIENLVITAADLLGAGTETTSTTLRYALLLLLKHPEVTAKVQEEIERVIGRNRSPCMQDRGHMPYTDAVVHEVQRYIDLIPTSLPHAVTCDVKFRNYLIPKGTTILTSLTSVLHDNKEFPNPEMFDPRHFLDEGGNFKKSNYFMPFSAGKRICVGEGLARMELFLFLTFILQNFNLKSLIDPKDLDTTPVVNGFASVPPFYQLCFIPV

[5] = Aqueous solubility of the compound in Japanese Pharmacopoeia 1st fluid at pH 1.2 by DMSO solution precipitation method; type: physicochemical
Method in brief: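 Solubility in Japanese Pharmacopoeia 1st fluid (aqueous HCl containing 34 mM NaCl), pH 1.2, measured at room temperature by precipitation from a DMSO solution.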

[6] = Activity at P-gp (unknown origin) assessed as corrected flux ratio; type: ADME; details: human
Method in brief: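 Reported as corrected flux ratio, i.e. the MDR1 flux ratio divided by the PK1 flux ratio.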

[7] = target: T1, Cytochrome P450 2C8 (Homo sapiens, UniProt P10632); test: Inhibition of CYP2C8 in human liver microsomes using rosiglitazone as susbtrate incubated for 30 mins prior to substrate addition for 10 mins by LC-MS/MS analysis; type: ADME
T1 sequence (P10632 whole entry): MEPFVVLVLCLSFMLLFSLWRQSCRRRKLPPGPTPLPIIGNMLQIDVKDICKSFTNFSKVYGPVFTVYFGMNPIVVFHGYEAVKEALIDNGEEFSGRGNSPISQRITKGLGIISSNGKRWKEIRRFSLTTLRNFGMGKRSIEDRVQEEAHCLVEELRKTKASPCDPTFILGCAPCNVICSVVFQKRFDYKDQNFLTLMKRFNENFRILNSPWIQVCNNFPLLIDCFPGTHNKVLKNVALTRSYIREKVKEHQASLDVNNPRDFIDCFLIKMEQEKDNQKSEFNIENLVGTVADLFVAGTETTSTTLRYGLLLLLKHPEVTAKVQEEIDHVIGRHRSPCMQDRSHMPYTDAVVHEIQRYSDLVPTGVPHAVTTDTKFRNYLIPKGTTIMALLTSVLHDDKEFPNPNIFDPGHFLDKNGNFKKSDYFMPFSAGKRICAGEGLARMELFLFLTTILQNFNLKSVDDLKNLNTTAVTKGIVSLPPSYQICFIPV

[8] = target: Cytochrome P450 2D6 (Homo sapiens, UniProt P10635); test: Inhibition of CYP2D6 in human liver microsomes using bufuralol as susbtrate incubated for 30 mins prior to substrate addition for 10 mins by LC-MS/MS analysis; type: ADME
Chain of Cytochrome P450 2D6 (P10635 whole entry): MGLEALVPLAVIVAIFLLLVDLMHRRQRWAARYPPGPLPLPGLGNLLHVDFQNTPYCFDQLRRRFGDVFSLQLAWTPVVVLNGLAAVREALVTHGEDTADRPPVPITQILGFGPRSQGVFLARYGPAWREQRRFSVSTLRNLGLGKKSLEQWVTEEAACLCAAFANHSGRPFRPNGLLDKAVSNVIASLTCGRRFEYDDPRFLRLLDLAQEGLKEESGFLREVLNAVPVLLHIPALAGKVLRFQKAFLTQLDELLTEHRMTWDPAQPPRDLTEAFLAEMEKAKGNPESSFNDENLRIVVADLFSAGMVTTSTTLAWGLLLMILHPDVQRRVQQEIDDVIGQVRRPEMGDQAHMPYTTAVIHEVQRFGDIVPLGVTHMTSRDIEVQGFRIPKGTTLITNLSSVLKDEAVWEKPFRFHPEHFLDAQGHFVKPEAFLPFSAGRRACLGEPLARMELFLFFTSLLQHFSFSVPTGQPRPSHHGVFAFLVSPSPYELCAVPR

[9] = target: T2, Orexin receptor type 2 (Homo sapiens, UniProt O43614); test: Binding affinity to human OX2R by radioligand displacement binding assay
T2 sequence (O43614 whole entry): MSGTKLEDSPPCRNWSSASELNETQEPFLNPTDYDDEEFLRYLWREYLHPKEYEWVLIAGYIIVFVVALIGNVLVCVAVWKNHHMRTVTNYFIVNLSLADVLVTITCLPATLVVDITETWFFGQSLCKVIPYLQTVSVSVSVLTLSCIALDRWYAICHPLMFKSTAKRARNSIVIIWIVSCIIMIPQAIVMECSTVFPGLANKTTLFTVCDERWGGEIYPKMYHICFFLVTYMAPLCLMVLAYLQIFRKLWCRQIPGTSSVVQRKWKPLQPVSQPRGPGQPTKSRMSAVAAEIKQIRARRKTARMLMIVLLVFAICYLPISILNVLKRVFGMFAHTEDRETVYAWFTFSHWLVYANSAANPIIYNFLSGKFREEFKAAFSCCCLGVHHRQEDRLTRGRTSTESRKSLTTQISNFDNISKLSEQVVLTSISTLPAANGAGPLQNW

[10] = Metabolic stability in human liver microsomes assessed as residual ratio at 0.3 uM after 15 mins by LC-MS analysis; type: ADME; details: read-out: Stability
Method in brief: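 Human liver microsomes (0.2 mg/mL) incubated with test compound at 0.3 μM in 0.1% DMSO for 15 min at 37 °C, with and without an NADPH-generating system. Reaction stopped with acetonitrile/methanol (7:3) containing internal standard. Parent compound quantified by LC−MS. Value is the residual ratio in the presence versus absence of NADPH.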

[11] = target: T3, Cytochrome P450 1A2 (Homo sapiens, UniProt P05177); test: Inhibition of CYP1A2 in human liver microsomes using phenacetin as susbtrate incubated for 30 mins prior to substrate addition for 10 mins by LC-MS/MS analysis; type: ADME
T3 sequence (P05177 whole entry): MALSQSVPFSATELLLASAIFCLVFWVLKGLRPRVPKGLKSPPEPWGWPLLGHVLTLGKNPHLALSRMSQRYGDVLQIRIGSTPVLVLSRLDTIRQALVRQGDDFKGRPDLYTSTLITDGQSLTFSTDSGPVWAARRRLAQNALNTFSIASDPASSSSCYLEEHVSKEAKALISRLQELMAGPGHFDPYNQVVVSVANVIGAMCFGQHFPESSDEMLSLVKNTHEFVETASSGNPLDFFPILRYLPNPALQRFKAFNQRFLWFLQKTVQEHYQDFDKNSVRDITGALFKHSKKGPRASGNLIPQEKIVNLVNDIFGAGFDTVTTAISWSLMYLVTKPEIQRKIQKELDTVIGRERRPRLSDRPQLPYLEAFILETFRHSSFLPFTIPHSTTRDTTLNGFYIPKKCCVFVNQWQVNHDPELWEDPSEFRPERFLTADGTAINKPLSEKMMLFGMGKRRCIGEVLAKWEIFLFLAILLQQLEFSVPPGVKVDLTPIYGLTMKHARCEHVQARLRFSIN

[12] = target: T4, Orexin/Hypocretin receptor type 1 (Homo sapiens, UniProt O43613); test: Binding affinity to human OX1R by radioligand displacement binding assay
T4 sequence (O43613 whole entry): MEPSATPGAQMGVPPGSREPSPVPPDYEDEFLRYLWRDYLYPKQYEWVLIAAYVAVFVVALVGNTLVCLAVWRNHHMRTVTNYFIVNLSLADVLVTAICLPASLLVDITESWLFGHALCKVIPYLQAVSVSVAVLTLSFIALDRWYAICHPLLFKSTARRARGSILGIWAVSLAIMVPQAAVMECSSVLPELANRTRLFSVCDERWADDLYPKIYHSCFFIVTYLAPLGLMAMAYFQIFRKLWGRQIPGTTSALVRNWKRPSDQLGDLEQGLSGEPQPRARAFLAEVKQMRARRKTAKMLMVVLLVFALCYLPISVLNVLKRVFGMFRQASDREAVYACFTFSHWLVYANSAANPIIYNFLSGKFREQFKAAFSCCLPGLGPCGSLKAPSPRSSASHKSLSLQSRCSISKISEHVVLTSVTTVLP
Method in brief: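 Ki values come from single experiments run in triplicate.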

solubility kinetic [1]: 15 µM (≈ 6.44 µg/mL) | activity at 10 min, 10 µM [2]: 49% | IC50 [3]: > 10 µM | IC50 [4]: 8.6 µM | solubility kinetic [5]: 25 µM (≈ 10.7 µg/mL) | Ratio [6]: 1 | IC50 [7]: 8 µM | IC50 [8]: > 10 µM | Ki [9]: 0.005 µM | remaining at 0.25 h, 0.3 µM [10]: 80% | IC50 [11]: > 10 µM | Ki [12]: 0.106 µM
SMILES: COc1ccc(OC[C@@]2(c3ccccc3)C[C@H]2C(=O)Nc2ccc(C#N)cn2)cc1OC
